Results taken from ChEMBL document CHEMBL1148744, “Synthesis and antiviral and cytostatic evaluations of the new C-5 substituted pyrimidine and furo[2,3-d]pyrimidine 4',5'-didehydro-L-ascorbic acid derivatives” (J Med Chem, 2007).
Values after ≈ are worked out from the molar mass of the structure shown.

Test system: not listed separately
Experiment: Cytotoxicity against human HEL cells assessed as alteration in cell morphology
Assay type: cell-based
Conditions: not given
Outline: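 Confluent human embryonic lung (HEL) fibroblast cultures were exposed to a range of compound concentrations. Cells were examined microscopically for any detectable change in normal morphology. The minimum cytotoxic concentration (MCC) was the lowest concentration causing such a change.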

Structure (SMILES)	MCC [µM]
CCCCCC(O)c1cc2cn(C/C=C3\OC(=O)C(OCc4ccccc4)=C3OCc3ccccc3)c(=O)nc2o1 (stereo unspecified)	≥ 100
C#CCCCc1cc2cn(C/C=C3\OC(=O)C(OCc4ccccc4)=C3OCc3ccccc3)c(=O)nc2o1	> 100
CCCCC#Cc1cn(C/C=C2\OC(=O)C(OCc3ccccc3)=C2OCc2ccccc2)c(=O)[nH]c1=O	≥ 100
CCCCCc1ccc(C#Cc2cn(C/C=C3\OC(=O)C(OCc4ccccc4)=C3OCc3ccccc3)c(=O)[nH]c2=O)cc1	≥ 4
CCCCCC(O)C#Cc1cn(C/C=C2\OC(=O)C(OCc3ccccc3)=C2OCc2ccccc2)c(=O)[nH]c1=O (stereo unspecified)	≥ 100
O=C1O/C(=C\Cn2cc(C#Cc3ccc(Br)cc3)c(=O)[nH]c2=O)C(OCc2ccccc2)=C1OCc1ccccc1	≥ 4
Cc1ccc(C#Cc2cn(C/C=C3\OC(=O)C(OCc4ccccc4)=C3OCc3ccccc3)c(=O)[nH]c2=O)cc1	60
CCCCCc1cc2cn(C/C=C3\OC(=O)C(OCc4ccccc4)=C3OCc3ccccc3)c(=O)nc2o1	100
CCCCCc1ccc(-c2cc3cn(C/C=C4\OC(=O)C(OCc5ccccc5)=C4OCc4ccccc4)c(=O)nc3o2)cc1	≥ 20
CCCCCCCCC#Cc1cn(C/C=C2\OC(=O)C(OCc3ccccc3)=C2OCc2ccccc2)c(=O)[nH]c1=O	100
C#CCCCC#Cc1cn(C/C=C2\OC(=O)C(OCc3ccccc3)=C2OCc2ccccc2)c(=O)[nH]c1=O	≥ 20
CCCCc1cc2cn(C/C=C3\OC(=O)C(OCc4ccccc4)=C3OCc3ccccc3)c(=O)nc2o1	20
CCCCc1ccc(C#Cc2cn(C/C=C3\OC(=O)C(OCc4ccccc4)=C3OCc3ccccc3)c(=O)[nH]c2=O)cc1	60
CCCCCCC#Cc1cn(C/C=C2\OC(=O)C(OCc3ccccc3)=C2OCc2ccccc2)c(=O)[nH]c1=O	20
O=C1O/C(=C\Cn2cc3cc(CCc4ccccc4)oc3nc2=O)C(OCc2ccccc2)=C1OCc1ccccc1	100
CCCCCCc1cc2cn(C/C=C3\OC(=O)C(OCc4ccccc4)=C3OCc3ccccc3)c(=O)nc2o1	100
O=C1O/C(=C\Cn2cc3cc(-c4ccc(Br)cc4)oc3nc2=O)C(OCc2ccccc2)=C1OCc1ccccc1	≥ 20
Cc1ccc(-c2cc3cn(C/C=C4\OC(=O)C(OCc5ccccc5)=C4OCc4ccccc4)c(=O)nc3o2)cc1	100
CCCCc1ccc(-c2cc3cn(C/C=C4\OC(=O)C(OCc5ccccc5)=C4OCc4ccccc4)c(=O)nc3o2)cc1	≥ 20
CCCCCCCCc1cc2cn(C/C=C3\OC(=O)C(OCc4ccccc4)=C3OCc3ccccc3)c(=O)nc2o1	100
CCCCCC#Cc1cn(C/C=C2\OC(=O)C(OCc3ccccc3)=C2OCc2ccccc2)c(=O)[nH]c1=O	20
Nc1nc2c(ncn2COCCO)c(=O)[nH]1 [ACYCLOVIR]	> 1780
O=c1[nH]c(=O)n([C@H]2C[C@H](O)[C@@H](CO)O2)cc1/C=C/Br [BRIVUDINE]	≥ 1200
Nc1ccn(C[C@@H](CO)OCP(=O)(O)O)c(=O)n1 [CIDOFOVIR]	≥ 1270
Nc1nc2c(ncn2COC(CO)CO)c(=O)[nH]1 [GANCICLOVIR]	≥ 1580

Test system: not listed separately
Experiment: Cytotoxicity against human HEL cells assessed as reduction of cell growth
Assay type: cell-based
Conditions: not given
Outline: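 HEL cells were seeded at 5 × 10^3 cells/well and allowed to proliferate for 24 h. Medium with graded compound concentrations was then added, followed by 3 days at 37 °C. Cell number was counted with a Coulter counter.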

Structure (SMILES)	CC50 [µM]
Nc1nc2c(ncn2COCCO)c(=O)[nH]1 [ACYCLOVIR]	545
O=c1[nH]c(=O)n([C@H]2C[C@H](O)[C@@H](CO)O2)cc1/C=C/Br [BRIVUDINE]	270
Nc1ccn(C[C@@H](CO)OCP(=O)(O)O)c(=O)n1 [CIDOFOVIR]	133
Nc1nc2c(ncn2COC(CO)CO)c(=O)[nH]1 [GANCICLOVIR]	262

Test system: Human alphaherpesvirus 3
Experiment: Antiviral activity against thymidine kinase-positive VZV OKA in human HEL cells after 7 days
Assay type: functional, organism-based
Conditions: Human alphaherpesvirus 3, OKA, 168 h

Structure (SMILES)	EC50 [µM]
O=c1[nH]c(=O)n([C@H]2C[C@H](O)[C@@H](CO)O2)cc1/C=C/Br [BRIVUDINE]	0.014

Test system: Human alphaherpesvirus 3
Experiment: Antiviral activity against thymidine kinase deficient VZV 07/1 in human HEL cells after 7 days
Assay type: functional, organism-based
Conditions: Human alphaherpesvirus 3, 07/1, HEL, 168 h

Structure (SMILES)	EC50 [µM]
O=c1[nH]c(=O)n([C@H]2C[C@H](O)[C@@H](CO)O2)cc1/C=C/Br [BRIVUDINE]	168

Test system: Human betaherpesvirus 5
Experiment: Antiviral activity against CMV AD169 in human HEL cells after 7 days
Assay type: functional, organism-based
Conditions: Human betaherpesvirus 5, AD169, HEL, 168 h
Outline: (§1)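 Confluent HEL fibroblasts were infected at 100 PFU per well. After 2 h, residual virus was removed and cells were kept in MEM with serial compound concentrations for 7 days at 37 °C. Cytopathogenicity or plaques were scored microscopically after ethanol fixation and Giemsa staining.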

Structure (SMILES)	EC50 [µM]
Nc1ccn(C[C@@H](CO)OCP(=O)(O)O)c(=O)n1 [CIDOFOVIR]	0.67

Test system: Human betaherpesvirus 5
Experiment: Antiviral activity against CMV Davis in human HEL cells after 7 days
Assay type: functional, organism-based
Conditions: Human betaherpesvirus 5, Davis, 168 h
Outline: as §1

Structure (SMILES)	EC50 [µM]
Nc1ccn(C[C@@H](CO)OCP(=O)(O)O)c(=O)n1 [CIDOFOVIR]	0.67
Nc1nc2c(ncn2COC(CO)CO)c(=O)[nH]1 [GANCICLOVIR]	2.6

Test system: Vesicular stomatitis virus
Experiment: Antiviral activity against VSV in HeLa cells assessed as reduction of virus-induced cytopathogenicity
Assay type: functional
Conditions: not given

Structure (SMILES)	MIC [µM]
Nc1ncnc2c1ncn2C[C@H](O)CO [(S)-DHPA]	> 250
O=c1[nH]c(=O)n([C@H]2C[C@H](O)[C@@H](CO)O2)cc1/C=C/Br [BRIVUDINE]	> 250
NC(=O)c1ncn([C@@H]2O[C@H](CO)[C@@H](O)[C@H]2O)n1 [RIBAVIRIN]	> 250

Test system: Human respirovirus 3
Experiment: Antiviral activity against Parainfluenza 3 virus in Vero cells assessed as reduction of virus-induced cytopathogenicity
Assay type: functional
Conditions: not given

Structure (SMILES)	MIC [µM]
Nc1ncnc2c1ncn2C[C@H](O)CO [(S)-DHPA]	50 (≈ 10.5 µg/mL)
O=c1[nH]c(=O)n([C@H]2C[C@H](O)[C@@H](CO)O2)cc1/C=C/Br [BRIVUDINE]	> 250
NC(=O)c1ncn([C@@H]2O[C@H](CO)[C@@H](O)[C@H]2O)n1 [RIBAVIRIN]	150 (≈ 36.6 µg/mL)

Test system: Human alphaherpesvirus 1
Experiment: Antiviral activity against HSV1 KOS in HEL cells assessed as reduction of virus-induced cytopathogenicity
Assay type: functional
Conditions: Human alphaherpesvirus 1, KOS

Structure (SMILES)	MIC [µM]
Nc1nc2c(ncn2COC(CO)CO)c(=O)[nH]1 [GANCICLOVIR]	0.032 (≈ 0.00817 µg/mL)
NC(=O)c1ncn([C@@H]2O[C@H](CO)[C@@H](O)[C@H]2O)n1 [RIBAVIRIN]	250 (≈ 61.1 µg/mL)

Test system: Mammalian orthoreovirus 1
Experiment: Antiviral activity against Reovirus 1 in Vero cells assessed as reduction of virus-induced cytopathogenicity
Assay type: functional
Conditions: not given

Structure (SMILES)	MIC [µM]
Nc1ncnc2c1ncn2C[C@H](O)CO [(S)-DHPA]	250 (≈ 52.3 µg/mL)
O=c1[nH]c(=O)n([C@H]2C[C@H](O)[C@@H](CO)O2)cc1/C=C/Br [BRIVUDINE]	> 250
NC(=O)c1ncn([C@@H]2O[C@H](CO)[C@@H](O)[C@H]2O)n1 [RIBAVIRIN]	150 (≈ 36.6 µg/mL)

Test system: Human alphaherpesvirus 2
Experiment: Antiviral activity against HSV2 G in HEL cells assessed as reduction of virus-induced cytopathogenicity
Assay type: functional
Conditions: Human alphaherpesvirus 2, G

Structure (SMILES)	MIC [µM]
Nc1nc2c(ncn2COCCO)c(=O)[nH]1 [ACYCLOVIR]	0.4 (≈ 0.0901 µg/mL)
O=c1[nH]c(=O)n([C@H]2C[C@H](O)[C@@H](CO)O2)cc1/C=C/Br [BRIVUDINE]	10 (≈ 3.33 µg/mL)
Nc1nc2c(ncn2COC(CO)CO)c(=O)[nH]1 [GANCICLOVIR]	0.0064 (≈ 0.00163 µg/mL)
NC(=O)c1ncn([C@@H]2O[C@H](CO)[C@@H](O)[C@H]2O)n1 [RIBAVIRIN]	250 (≈ 61.1 µg/mL)

Test system: Respiratory syncytial virus
Experiment: Antiviral activity against RSV in HeLa cells assessed as reduction of virus-induced cytopathogenicity
Assay type: functional
Conditions: human respiratory syncytial virus

Structure (SMILES)	MIC [µM]
Nc1ncnc2c1ncn2C[C@H](O)CO [(S)-DHPA]	> 250
O=c1[nH]c(=O)n([C@H]2C[C@H](O)[C@@H](CO)O2)cc1/C=C/Br [BRIVUDINE]	> 250
NC(=O)c1ncn([C@@H]2O[C@H](CO)[C@@H](O)[C@H]2O)n1 [RIBAVIRIN]	150 (≈ 36.6 µg/mL)

Test system: Sindbis virus
Experiment: Antiviral activity against Sindbis virus in Vero cells assessed as reduction of virus-induced cytopathogenicity
Assay type: functional
Conditions: not given

Structure (SMILES)	MIC [µM]
Nc1ncnc2c1ncn2C[C@H](O)CO [(S)-DHPA]	> 250
O=c1[nH]c(=O)n([C@H]2C[C@H](O)[C@@H](CO)O2)cc1/C=C/Br [BRIVUDINE]	> 250
NC(=O)c1ncn([C@@H]2O[C@H](CO)[C@@H](O)[C@H]2O)n1 [RIBAVIRIN]	> 250

Test system: Coxsackievirus B4
Experiment: Antiviral activity against Coxsackie virus B4 in Vero cells assessed as reduction of virus-induced cytopathogenicity
Assay type: functional
Conditions: Enterovirus B

Structure (SMILES)	MIC [µM]
Nc1ncnc2c1ncn2C[C@H](O)CO [(S)-DHPA]	> 250
O=c1[nH]c(=O)n([C@H]2C[C@H](O)[C@@H](CO)O2)cc1/C=C/Br [BRIVUDINE]	> 250
NC(=O)c1ncn([C@@H]2O[C@H](CO)[C@@H](O)[C@H]2O)n1 [RIBAVIRIN]	> 250

Test system: Punta Toro virus
Experiment: Antiviral activity against Punta Toro virus in Vero cells assessed as reduction of virus-induced cytopathogenicity
Assay type: functional
Conditions: not given

Structure (SMILES)	MIC [µM]
Nc1ncnc2c1ncn2C[C@H](O)CO [(S)-DHPA]	> 250
O=c1[nH]c(=O)n([C@H]2C[C@H](O)[C@@H](CO)O2)cc1/C=C/Br [BRIVUDINE]	> 250
NC(=O)c1ncn([C@@H]2O[C@H](CO)[C@@H](O)[C@H]2O)n1 [RIBAVIRIN]	250 (≈ 61.1 µg/mL)
